Measurements as given in ChEMBL document CHEMBL1143019, “Hybrid molecules of estrone: new compounds with potential antibacterial, antifungal, and antiproliferative activities” (2007).
≈ marks a conversion by molar mass, not a printed value.

How the values were obtained:
Staphylococcus aureus [1] = test: Antibacterial activity against Staphylococcus aureus SG 511 after 24 hrs by micro-broth dilution method; type: functional; conditions: SG 511, 24 h
Procedure, shortened: (§1)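 Microbroth dilution per NCCLS guidelines. Bacteria grown overnight at 37 °C in Mueller–Hinton broth. Compound solution serially diluted twofold in MHB, then wells inoculated to a final 5×10⁵ CFU/mL. Incubated 24 h at 37 °C. MIC (µg/mL) read on an automatic plate reader as the lowest dilution allowing no visible growth.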

Mycobacterium avium [2] = test: Antimicrobial activity against Mycobacterium avium My 330/88 after 14 days; type: functional; conditions: 336 h
Candida tropicalis [3] = test: Antifungal activity against Candida tropicalis 156 after 24 hrs; type: functional
Procedure, shortened: (§2)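 Modified NCCLS M27-A broth microdilution with clinical isolates subcultured on Sabouraud dextrose agar. Suspensions diluted 1:50 in RPMI 1640 to give a final inoculum of 0.5–2.5×10³ CFU/mL for yeasts or 0.5–5×10⁴ CFU/mL for molds. The RPMI had L-glutamine, no bicarbonate, and 0.165 M MOPS to pH 7.0. Twofold dilutions from 250 to 0.49. Plates held at 35 °C, humid, without agitation. MIC is the lowest concentration giving ≥80% inhibition versus drug-free control, read at 24 and 48 h.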

HeLa = test: Cytotoxicity against human HeLa cells after 72 hrs; type: functional; conditions: for CC50: Homo sapiens, HeLa, 72 h
Procedure, shortened: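 About 10,000 cells per well in RPMI 1640 were preincubated 48 h without compound. The 10 test concentrations were then applied onto the monolayers and incubated 72 h at 37 °C in humidified 5% CO₂. Monolayers fixed with glutaraldehyde, stained with 0.05% methylene blue, and eluted with 0.33 N HCl; optical density measured at 630 nm.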

Nakaseomyces glabratus [4] = test: Antifungal activity against Candida glabrata 20/I after 48 hrs; type: functional; procedure, shortened: as §2
L929 = test: Antiproliferative activity against mouse L929 cells after 72 hrs; type: functional; conditions: L929, 72 h
Procedure, shortened: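 About 10,000 adherent cells per well in RPMI 1640 with 10% heat-inactivated FBS and penicillin/streptomycin, without HEPES. Exposed to 10 concentrations for 72 h at 37 °C in humidified 5% CO₂. Monolayers fixed with glutaraldehyde, stained 15 min with 0.05% methylene blue, and eluted with 0.33 N HCl; OD read at 630 nm. GI50 derived from dose–response curves relative to control.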

Mycobacterium kansasii [5] = test: Antimicrobial activity against Mycobacterium kansasii My 6509/96 after 7 days; type: functional; conditions: 168 h
Procedure, shortened: (§3)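 Run in Šula semisynthetic liquid medium containing bovine serum. Compounds added as DMSO solutions at final concentrations of […]. Each strain was also inoculated onto Löwenstein–Jensen medium to control inoculum sterility and growth.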

Lichtheimia corymbifera [6] = test: Antifungal activity against Absidia corymbifera 272 after 24 hrs; type: functional; procedure, shortened: as §2
Trichophyton benhamiae [7] = test: Antifungal activity against Trichophyton mentagrophytes 445 after 120 hrs; type: functional, Arthroderma benhamiae
Procedure, shortened: (§4)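 Same modified M27-A microdilution with the mold inoculum of 0.5–5×10⁴ CFU/mL. Medium was RPMI 1640 with L-glutamine, no bicarbonate, and 0.165 M MOPS at pH 7.0. Twofold dilutions from 250 to 0.49. Incubated at 35 °C in a humid atmosphere.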

Pichia kudriavzevii [8] = test: Antifungal activity against Candida krusei E28 after 24 hrs; type: functional; procedure, shortened: as §2
Candida albicans [9] = test: Antifungal activity against Candida albicans ATCC 44859 after 24 hrs; type: functional; conditions: ATCC 44859, 24 h; procedure, shortened: as §2
[10] = test system: Mycobacterium tuberculosis; test: Antimicrobial activity against Mycobacterium tuberculosis My 331/88 after 14 days; type: functional; conditions: 336 h
Mycobacterium kansasii [11] = test: Antimicrobial activity against Mycobacterium kansasii My 235/80 after 21 days; type: functional; conditions: 504 h; procedure, shortened: as §3
Mycolicibacterium vaccae = test: Antimicrobial activity against Mycobacterium vaccae 10670 after 24 hrs by micro-broth dilution method; type: functional; procedure, shortened: as §1
[12] = test system: Mycolicibacterium fortuitum; test: Antimicrobial activity against Mycobacterium fortuitum Borstel after 24 hrs by microbroth dilution method; type: functional; procedure, shortened: as §1
Mycobacterium kansasii [13] = test: Antimicrobial activity against Mycobacterium kansasii My 6509/96 after 14 days; type: functional; conditions: 336 h; procedure, shortened: as §3
K562 = test: Antiproliferative activity against human K562 cells after 72 hrs; type: functional; conditions: K562, 72 h
Procedure, shortened: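 About 10,000 suspension cells per well in RPMI 1640 with 10% heat-inactivated FBS and penicillin/streptomycin, without HEPES. Exposed to 10 concentrations for 72 h at 37 °C in humidified 5% CO₂. Wells diluted 1:50 in CASYTON and counted electronically, each result the mean of three successive counts. GI50 is where the concentration–response curve crosses 50% of control cell count.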

Staphylococcus aureus [14] = test: Antibacterial activity against methicillin-resistant Staphylococcus aureus 994/93 after 24 hrs by micro-broth dilution method; type: functional
Procedure, shortened: (§5)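 Broth microdilution per NCCLS in Mueller–Hinton broth. Overnight cultures grown at 37 °C. Compound serially diluted twofold, then wells inoculated to a final 5×10⁵ CFU/mL. Plates held at 37 °C for 24 h. MIC (µg/mL) read on an automatic plate reader as the lowest dilution with no visible growth.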

Trichophyton benhamiae [15] = test: Antifungal activity against Trichophyton mentagrophytes 445 after 72 hrs; type: functional, Arthroderma benhamiae; procedure, shortened: as §4
Nakaseomyces glabratus [16] = test: Antifungal activity against Candida glabrata 20/I after 24 hrs; type: functional; procedure, shortened: as §2
Staphylococcus aureus [17] = test: Antibacterial activity against methicillin-resistant Staphylococcus aureus 134/94 after 24 hrs by microbroth dilution method; type: functional; procedure, shortened: as §5
Candida albicans [18] = test: Antifungal activity against Candida albicans ATCC 44859 after 48 hrs; type: functional; conditions: ATCC 44859, 48 h; procedure, shortened: as §2
Pichia kudriavzevii [19] = test: Antifungal activity against Candida krusei E28 after 48 hrs; type: functional; procedure, shortened: as §2
Mycobacterium kansasii [20] = test: Antimicrobial activity against Mycobacterium kansasii My 235/80 after 14 days; type: functional; conditions: 336 h; procedure, shortened: as §3
[21] = test system: Mycolicibacterium smegmatis; test: Antimicrobial activity against Mycobacterium smegmatis SG 987 after 24 hrs by micro-broth dilution method; type: functional; procedure, shortened: as §1
Aspergillus fumigatus [22] = test: Antifungal activity against Aspergillus fumigatus 231 after 48 hrs; type: functional; procedure, shortened: as §2
Mycolicibacterium aurum = test: Antimicrobial activity against Mycobacterium aurum SB 66 after 24 hrs by micro-broth dilution method; type: functional; procedure, shortened: as §1
Aspergillus fumigatus [23] = test: Antifungal activity against Aspergillus fumigatus 231 after 24 hrs; type: functional; procedure, shortened: as §2
Mycobacterium kansasii [24] = test: Antimicrobial activity against Mycobacterium kansasii My 235/80 after 7 days; type: functional; conditions: 168 h; procedure, shortened: as §3
[25] = test system: Mycobacterium tuberculosis; test: Antimicrobial activity against Mycobacterium tuberculosis My 331/88 after 21 days; type: functional; conditions: 504 h
Candida tropicalis [26] = test: Antifungal activity against Candida tropicalis 156 after 48 hrs; type: functional; procedure, shortened: as §2
Lichtheimia corymbifera [27] = test: Antifungal activity against Absidia corymbifera 272 after 48 hrs; type: functional; procedure, shortened: as §2
Trichosporon beigelii [28] = test: Antifungal activity against Trichosporon beigelii 1188 after 24 hrs; type: functional; procedure, shortened: as §2
Enterococcus faecalis = test: Antibacterial activity against Enterococcus faecalis 1528 after 24 hrs by micro-broth dilution method; type: functional; procedure, shortened: as §1
Trichosporon beigelii [29] = test: Antifungal activity against Trichosporon beigelii 1188 after 48 hrs; type: functional; procedure, shortened: as §2
Mycobacterium avium [30] = test: Antimicrobial activity against Mycobacterium avium My 330/88 after 21 days; type: functional; conditions: 504 h
Micrococcus luteus = test: Antibacterial activity against Micrococcus luteus ATCC 10240 after 24 hrs by microbroth dilution method; type: functional; conditions: ATCC 10240, 24 h; procedure, shortened: as §1
Mycobacterium kansasii [31] = test: Antimicrobial activity against Mycobacterium kansasii My 6509/96 after 21 days; type: functional; conditions: 504 h; procedure, shortened: as §3

| Structure (SMILES) | MIC (Staphylococcus aureus [1]) [µg/mL] | MIC (Mycobacterium avium [2]) [µM] | CC10 (HeLa) [µg/mL] | CC50 (HeLa) [µg/mL] | GI50 (L929) [µg/mL] | MIC (Mycobacterium kansasii [5]) [µM] | MIC [10] [µM] | MIC (Mycobacterium kansasii [11]) [µM] | MIC (Mycolicibacterium vaccae) [µg/mL] | MIC [12] [µg/mL] | MIC (Mycobacterium kansasii [13]) [µM] | GI50 (K562) [µg/mL] | MIC (Staphylococcus aureus [14]) [µg/mL] | MIC (Staphylococcus aureus [17]) [µg/mL] | MIC (Mycobacterium kansasii [20]) [µM] | MIC [21] [µg/mL] | MIC (Mycolicibacterium aurum) [µg/mL] | MIC (Mycobacterium kansasii [24]) [µM] | MIC (Enterococcus faecalis) [µg/mL] | MIC (Micrococcus luteus) [µg/mL] | also measured |
| --- | --- | --- | --- | --- | --- | --- | --- | --- | --- | --- | --- | --- | --- | --- | --- | --- | --- | --- | --- | --- | --- |
| C[C@]12CC[C@@H]3c4ccc(OCCCCCCC[n+]5ccc(SCc6ccc(Cl)cc6)cc5)cc4CC[C@H]3[C@@H]1CCC2=O.[Br-] | 3.12 | 8 | 1.9 | 4.1 | 2.8 | 16 | 16 | 16 | 1.56 | 6.25 | 16 | 1 | 3.12 | 3.12 | 16 | 6.25 | 3.12 | 16 | 3.12 | 0.8 | MIC (Candida tropicalis [3]): 15.6 µM; MIC (Nakaseomyces glabratus [4]): 15.6 µM; MIC (Lichtheimia corymbifera [6]): 62.5 µM; MIC (Trichophyton benhamiae [7]): 15.6 µM; MIC (Pichia kudriavzevii [8]): 7.8 µM; MIC (Candida albicans [9]): 7.8 µM; MIC (Trichophyton benhamiae [15]): 7.8 µM; MIC (Nakaseomyces glabratus [16]): 15.6 µM; MIC (Candida albicans [18]): 7.8 µM; MIC (Pichia kudriavzevii [19]): 15.6 µM; MIC (Aspergillus fumigatus [22]): 31 µM; MIC (Aspergillus fumigatus [23]): 15.6 µM; MIC [25]: 16 µM; MIC (Candida tropicalis [26]): 15.6 µM; MIC (Lichtheimia corymbifera [27]): 62.5 µM; MIC (Trichosporon beigelii [28]): 7.8 µM; MIC (Trichosporon beigelii [29]): 7.8 µM; MIC (Mycobacterium avium [30]): 8 µM |
| O=C(O)c1cn(C2CC2)c2cc(N3CCNCC3)c(F)cc2c1=O [CIPROFLOXACIN] | 0.2 (≈ 0.604 µM) |  |  |  |  |  |  |  | 0.78 (≈ 2.35 µM) | 0.4 (≈ 1.21 µM) |  |  | > 100 |  |  | 0.78 (≈ 2.35 µM) | 0.1 (≈ 0.302 µM) |  | 0.8 (≈ 2.41 µM) | 12.5 (≈ 37.7 µM) |  |
| Clc1ccc(CSc2ccncc2)cc1 | 50 (≈ 212 µM) | 62.5 (≈ 14.7 µg/mL) | 8.6 (≈ 36.5 µM) | 16.3 (≈ 69.1 µM) | 21.2 (≈ 89.9 µM) | 32 (≈ 7.54 µg/mL) | 32 (≈ 7.54 µg/mL) | 62.5 (≈ 14.7 µg/mL) | 25 (≈ 106 µM) | 12.5 (≈ 53 µM) | 62.5 (≈ 14.7 µg/mL) | 19.8 (≈ 84 µM) | 100 (≈ 424 µM) | > 100 | 62.5 (≈ 14.7 µg/mL) | 25 (≈ 106 µM) | 12.5 (≈ 53 µM) | 32 (≈ 7.54 µg/mL) | 100 (≈ 424 µM) | 50 (≈ 212 µM) | MIC (Mycobacterium kansasii [31]): 62.5 µM (≈ 14.7 µg/mL); MIC [25]: 62.5 µM (≈ 14.7 µg/mL); MIC (Mycobacterium avium [30]): 62.5 µM (≈ 14.7 µg/mL) |
